# From ChEMBL document CHEMBL3351588, “Design, synthesis and biological evaluation of N-alkyl or aryl substituted isoindigo derivatives as potential dual cyclin-dependent kinase 2 (CDK2)/glycogen synthase kinase 3β (GSK-3β) phosphorylation inhibitors” (Eur J Med Chem, 2014)
# Legend:
# K562 [1] = assay: Cytotoxicity against human K562 cells after 48 hrs by SRB assay; format: functional, cell-based; details: K562, 48 h
# Summary of the method: (§1)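 Cells seeded at 5 × 10³ per well and allowed to attach for 12 h, then exposed to a range of drug concentrations in their own medium for 48 h. Fixed with ice-cold TCA for 1 h at 4 °C, washed, then stained with 0.4% SRB for 30 min at room temperature. IC50 is the mean of three independent experiments.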
# MGC-803 = assay: Cytotoxicity against human MGC803 cells after 48 hrs by SRB assay; format: functional, cell-based; details: MGC-803, 48 h; summary of the method: as §1
# [2] = Cytotoxicity against human HCT116 cells after 48 hrs by SRB assay; format: functional, cell-based; details: HCT-116, 48 h; summary of the method: as §1
# A549 = assay: Cytotoxicity against human A549 cells after 48 hrs by SRB assay; format: functional, cell-based; details: A549, 48 h; summary of the method: as §1
# HeLa = assay: Cytotoxicity against human HeLa cells after 48 hrs by SRB assay; format: functional, cell-based; summary of the method: as §1
# L1210 = assay: Cytotoxicity against mouse L1210 cells after 48 hrs by SRB assay; format: functional, cell-based; details: L1210, 48 h; summary of the method: as §1
# [3] = Cytotoxicity against human VEC cells after 48 hrs by SRB assay; format: cell-based; summary of the method: as §1
# K562 [4] = assay: Induction of cell cycle arrest in human K562 cells assessed as accumulation at S phase at 10 uM after 24 hrs by propidium iodide staining based flow cytometry (reference value: 44.90%); format: functional
# K562 [5] = assay: Induction of cell cycle arrest in human K562 cells assessed as accumulation at G0/G1 phase at 10 uM after 24 hrs by propidium iodide staining based flow cytometry (reference value: 36.14%); format: functional
# K562 [6] = assay: Induction of cell cycle arrest in human K562 cells assessed as accumulation at G2/M phase at 10 uM after 24 hrs by propidium iodide staining based flow cytometry (reference value: 18.96%); format: functional
structure (smiles),measurement,setting,value
O=C1Nc2ccccc2/C1=C1\C(=O)N(CCc2ccccc2)c2ccccc21,IC50,K562 [1],17.1 µM
same,IC50,MGC-803,> 200 µM
same,IC50,[2],85.2 µM
same,IC50,A549,85.4 µM
same,IC50,HeLa,> 200 µM
same,IC50,L1210,158 µM
same,IC50,[3],184 µM
CCCCN1C(=O)/C(=C2/C(=O)Nc3ccccc32)c2ccccc21,IC50,K562 [1],114 µM
same,IC50,MGC-803,87.9 µM
same,IC50,[2],34.2 µM
same,IC50,A549,30.2 µM
same,IC50,HeLa,80.7 µM
same,IC50,L1210,75.4 µM
same,IC50,[3],58.1 µM
CC(=O)N1C(=O)/C(=C2/C(=O)N(C(C)=O)c3ccccc32)c2ccccc21,IC50,K562 [1],> 200 µM
same,IC50,MGC-803,> 200 µM
same,IC50,[2],> 200 µM
same,IC50,A549,> 200 µM
same,IC50,HeLa,> 200 µM
same,IC50,L1210,> 200 µM
same,IC50,[3],> 200 µM
CC(C)N1C(=O)/C(=C2/C(=O)Nc3ccccc32)c2ccccc21,IC50,K562 [1],> 200 µM
same,IC50,MGC-803,176 µM
same,IC50,[2],149 µM
same,IC50,A549,183 µM
same,IC50,HeLa,> 200 µM
same,IC50,L1210,> 200 µM
same,IC50,[3],> 200 µM
O=C1Nc2ccccc2/C1=C1\C(=O)N(c2ccc(F)cc2)c2ccccc21,IC50,K562 [1],> 200 µM
same,IC50,MGC-803,108 µM
same,IC50,[2],40.1 µM
same,IC50,A549,22.6 µM
same,IC50,HeLa,> 200 µM
same,IC50,L1210,> 200 µM
same,IC50,[3],93.5 µM
CC(C)CN1C(=O)/C(=C2/C(=O)Nc3ccccc32)c2ccccc21,IC50,K562 [1],74.4 µM
same,IC50,MGC-803,> 200 µM
same,IC50,[2],62.2 µM
same,IC50,A549,52.8 µM
same,IC50,HeLa,> 200 µM
same,IC50,L1210,73.8 µM
same,IC50,[3],97.4 µM
CCN1C(=O)/C(=C2/C(=O)Nc3ccccc32)c2ccccc21,IC50,K562 [1],> 200 µM
same,IC50,MGC-803,67.2 µM
same,IC50,[2],51 µM
same,IC50,A549,61 µM
same,IC50,HeLa,194 µM
same,IC50,L1210,47.5 µM
same,IC50,[3],73 µM
CN1C(=O)/C(=C2/C(=O)Nc3ccccc32)c2ccccc21 [MEISOINDIGO],IC50,K562 [1],23.3 µM
same,Activity,K562 [4],57.5%
same,IC50,MGC-803,128 µM
same,IC50,[2],27 µM
same,IC50,A549,57.3 µM
same,IC50,HeLa,15.7 µM
same,IC50,L1210,167 µM
same,IC50,[3],122 µM
same,Activity,K562 [5],32.25%
same,Activity,K562 [6],10.25%
